Experimental data from ChEMBL document CHEMBL2321739, “Discovery of a novel small molecule inhibitor targeting the frataxin/ubiquitin interaction via structure-based virtual screening and bioassays” (J Med Chem, 2013).
Residue numbers refer to the chain shown, from its start. Activity calls are given as the source filed them. The calls are words filed in the database; no cut-off is given here. Peptide text beside a SMILES is read from it. * marks the point of attachment. Cbz = O=C(OCc1ccccc1)*

How the values were obtained:
Calu-6 [1] = test: Inhibition of human His-tagged Frataxin/Ubiquitin interaction expressed in human Calu6 cells assessed as increase in mature frataxin (81-210) level at 50 uM after 3 days by Western blotting analysis; format: cell-based
Summary of the method: (§1)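 Calu-6 cells (DMEM with glutamax, 10% FBS) transiently transfected with His-frataxin. From 24 h post-transfection, treated with 10 µM proteasome inhibitor for 18 h or 50 µM compound for 3 days. Extracts (50 µg) resolved on 15% SDS gels and immunoblotted with anti-frataxin using ECL detection. Band levels quantified by PhosphorImager and normalized to tubulin. Three independent experiments.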

[2] = target: T1, Frataxin, mitochondrial (Homo sapiens) (UniProt Q16595); test: Binding affinity to recombinant His-tagged frataxin (unknown origin) at 1 uM at 37 degC by UF-LC/MS analysis relative to control
T1 sequence (whole entry): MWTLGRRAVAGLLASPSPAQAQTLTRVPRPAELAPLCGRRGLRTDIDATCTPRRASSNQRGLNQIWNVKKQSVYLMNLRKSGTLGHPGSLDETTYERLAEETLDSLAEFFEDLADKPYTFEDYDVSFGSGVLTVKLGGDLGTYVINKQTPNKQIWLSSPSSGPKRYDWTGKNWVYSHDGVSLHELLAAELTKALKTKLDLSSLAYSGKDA
Summary of the method: (§2)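 His-frataxin recombinant protein (E. coli-expressed, Ni-NTA purified), 1 µM, incubated with ligand at 1 µM in 100 mM Tris-HCl pH 7.5, 50 mM KCl, 5 mM MgCl2, DMSO ≤2%, for 60 min at 25 or 37 °C. Unbound ligand removed by ultrafiltration and washing. Bound ligand dissociated in methanol and quantified by LC/MS (ESI positive). Ratio of peak area with active vs heat-denatured (90 °C, 1 h) protein. Duplicate assays, each analyzed twice.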

Calu-6 [3] = test: (§3) Inhibition of human His-tagged Frataxin/GST-tagged mono ubiquitin interaction expressed in human Calu6 cells after 3 days by GST pull down-based Western blot analysis; format: cell-based
Summary of the method: (§4)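 Calu-6 cells transfected with His-frataxin or His-K147R. From 24 h post-transfection, cells received 10 µM MG132 for 18 h, or compound for 3 days with MG132 added for the last 18 h. Lysate (500 µg) pulled down with 5 µg GST-monoUb or GST on GSH-sepharose, 4 h at 4 °C, pH 7.5 buffer. Eluates blotted with anti-His and quantified by densitometry as % of control. IC50 obtained by four-parameter logistic fit; at least three independent experiments.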

[4] = target: T1, Frataxin, mitochondrial (Homo sapiens); test: Binding affinity to recombinant His-tagged frataxin (unknown origin) at 1 uM at 25 degC by UF-LC/MS analysis relative to control; summary of the method: as §2
[5] = as §3; format: cell-based; conditions: calu-6; summary of the method: as §4
Calu-6 [6] = test: Cytotoxicity against human Calu6 cells assessed as cell viability up to 100 uM; format: cell-based
Calu-6 [7] = test: Inhibition of His-tagged Frataxin (unknown origin)/HA-tagged Ubiquitin interaction expressed in human Calu6 cells assessed as accumulation of monoUB-tagged frataxin (1-210) precursor at 10 uM after 18 hrs by immunoprecipitation assay; format: cell-based
Summary of the method: (§5)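 Calu-6 cells cotransfected with His-frataxin and HA-Ub, then treated with 10 µM MG132 for 18 h starting 24 h after transfection. Frataxin immunoprecipitated from 1.5 mg extract using anti-frataxin on protein A/G beads (4 °C, 12 h). Precipitates run on 12% SDS-PAGE and blotted with anti-Ub. Three independent experiments.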

Calu-6 [8] = test: Inhibition of His-tagged Frataxin (unknown origin)/Ubiquitin interaction expressed in human Calu6 cells assessed as increase in frataxin (1-210) precursor level at 10 uM after 18 hrs by Western blotting analysis; format: cell-based; summary of the method: as §1
[9] = system: T2, Frataxin, mitochondrial (Homo sapiens), Q16595 [K147R]; test: Inhibition of recombinant GST-tagged mono ubiquitin/His-tagged Frataxin K147R mutant (unknown origin) interaction expressed in human Calu6 cells assessed as presence of frataxin signal at 10 uM after 18 hrs by GST pull down-based Western blotting analysis; format: cell-based; conditions: Calu-6; summary of the method: as §4
T2 sequence (whole entry): T1 sequence (whole entry) with K147R

Calu-6 [10] = test: Inhibition of recombinant His-tagged Frataxin (unknown origin)/GST-tagged mono ubiquitin interaction expressed in human Calu6 cells assessed as presence of frataxin signal at 10 uM after 18 hrs by GST pull down-based Western blotting analysis; format: cell-based; summary of the method: as §4
Calu-6 [11] = test: Inhibition of His6-tagged Frataxin (unknown origin)/HA-tagged Ubiquitin interaction expressed in human Calu6 cells assessed as accumulation of frataxin at 10 uM after 18 hrs by immunoprecipitation assay; format: cell-based; summary of the method: as §5

For COc1cccc(C(c2cc3c(cc2O)OCO3)N2CCOCC2)c1OC (single isomer, unassigned; (+)) [listing 1 of 2 here], the inhibition (Calu-6 [1]) was “Active”, the fold change (FC) [2] was 3.32 and the inhibition (Calu-6 [3]) was “Dose-dependent effect”. It also gave a fold change (FC) [4] of 3.7.
For COc1ccc(C(c2cc3c(cc2O)OCO3)N2CCOCC2)cc1 (stereo not drawn), the IC50 [5] was 65 µM and the inhibition (Calu-6 [3]) was “Dose-dependent effect”.
With COc1cccc(C(c2cc3c(cc2O)OCO3)N2CCOCC2)c1OC (racemic) the inhibition (Calu-6 [1]) was “Active”.
With COc1cccc(C(c2cc3c(cc2O)OCO3)N2CCOCC2)c1OC (single isomer, unassigned; (+)) [listing 2 of 2 here] the Activity (Calu-6 [6]) was “Non-toxic” and the IC50 [5] was 45 µM.
For COc1cccc(C(c2cc3c(cc2O)OCO3)N2CCOCC2)c1OC (single isomer, unassigned; (-)), the inhibition (Calu-6 [1]) was “inactive”.
With CN(C)c1ccc(C(c2cc3c(cc2O)OCO3)N2CCOCC2)cc1 (stereo not drawn) the IC50 [5] was 81 µM and the inhibition (Calu-6 [3]) was “Dose-dependent effect”.
With CC(C)C[C@@H](C=O)NC(=O)[C@H](CC(C)C)NC(=O)[C@H](CC(C)C)NC(=O)OCc1ccccc1 (Cbz-Leu-Leu-Leu-aldehyde) the inhibition (Calu-6 [7]) was “Active”, the inhibition (Calu-6 [8]) was “Active” and the inhibition [9] was “inactive”. The inhibition (Calu-6 [10]) was “Active” and the inhibition (Calu-6 [11]) was “Active”.
For Oc1cc2c(cc1C(c1ccc3c(c1)OCO3)N1CCOCC1)OCO2 (stereo not drawn), the IC50 [5] was 70 µM and the inhibition (Calu-6 [3]) was “Dose-dependent effect”.
For COc1ccc(C(c2cc3c(cc2O)OCO3)N2CCCC2)cc1 (stereo not drawn), the IC50 [5] was 97 µM and the inhibition (Calu-6 [3]) was “Dose-dependent effect”.
With Oc1cc2c(cc1C(c1ccc(Cl)cc1)N1CCOCC1)OCO2 (stereo not drawn) the IC50 [5] was 68 µM and the inhibition (Calu-6 [3]) was “Dose-dependent effect”.
With COc1cccc(C(c2cc3c(cc2O)OCO3)N2CCOCC2)c1O (stereo not drawn) the IC50 [5] was 29 µM and the inhibition (Calu-6 [3]) was “Dose-dependent effect”.
For COc1ccc(C(c2cc3c(cc2O)OCO3)N2CCOCC2)c(OC)c1 (stereo not drawn), the IC50 [5] was 44 µM and the inhibition (Calu-6 [3]) was “Dose-dependent effect”.
For Oc1ccccc1C(c1cc2c(cc1O)OCO2)N1CCOCC1 (stereo not drawn), the IC50 [5] was 80 µM and the inhibition (Calu-6 [3]) was “Dose-dependent effect”.
For CC(C)C[C@H](NC(=O)[C@H](Cc1ccccc1)NC(=O)c1cnccn1)B(O)O, the inhibition (Calu-6 [8]) was “Active”.
For COc1ccc(C(c2cc3c(cc2O)OCO3)N2CCOCC2)cc1OC (stereo not drawn), the IC50 [5] was 20 µM and the inhibition (Calu-6 [3]) was “Dose-dependent effect”.
In the case of COc1ccc(C(c2cc3c(cc2O)OCO3)N2CCCCC2)cc1 (stereo not drawn), the IC50 [5] is reported as 82 µM and the inhibition (Calu-6 [3]) is reported as “Dose-dependent effect”.
With Oc1cc2c(cc1C(c1ccc(F)cc1)N1CCOCC1)OCO2 (stereo not drawn) the IC50 [5] was 67 µM and the inhibition (Calu-6 [3]) was “Dose-dependent effect”.
For COc1cc(OC)c(C(c2cc3c(cc2O)OCO3)N2CCOCC2)c(OC)c1 (stereo not drawn), the IC50 [5] was 53 µM and the inhibition (Calu-6 [3]) was “Dose-dependent effect”.
